Measurements as given in PubChem BioAssay AID588438 (The Scripps Research Institute Molecular Screening Center, 2011).
Calls of active or inactive are those of the source.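 The calls were made as follows: active = IC50 of 1 µM or lower against any of the four PAD enzymes tested; inactive = the rest.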

How the values were obtained:
Experiment in all cases: PAD isozyme inhibitor IC50 panel – biochemical, colorimetric, BAEE substrate, recombinant PAD1-4, selectivity assay for PAD4 inhibitor project, late-stage follow-up (AID 588438)
[1] = biological target: Protein-arginine deiminase type-3 (Homo sapiens) (UniProt Q9ULW8); details: recombinant PAD1-4, BAEE citrulline colorimetric absorbance; PAD3
Method in brief: (§1)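 Assay system: recombinant PAD1–4 enzymes; Dosing: 7-point inhibitor series; Medium: pH 7.6 Tris buffer with calcium; Replication: duplicate per concentration; Signal: citrulline color absorbance at 540 nm; Times: 15 min preincubation plus 15 min reaction, 37 °C; Also added: 10 mM BAEE substrate.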

[2] = biological target: Protein-arginine deiminase type-1 (Homo sapiens) (UniProt Q9ULC6); details: recombinant PAD1-4, BAEE citrulline colorimetric absorbance; PAD1
Method in brief: as §1

[3] = biological target: Protein-arginine deiminase type-4 (Homo sapiens) (UniProt Q9UM07); details: recombinant PAD1-4, BAEE citrulline colorimetric absorbance; PAD4
Method in brief: as §1

[4] = biological target: Protein-arginine deiminase type-2 (Homo sapiens) (UniProt Q9Y2J8); details: recombinant PAD1-4, BAEE citrulline colorimetric absorbance; PAD2
Method in brief: as §1

Chain of Protein-arginine deiminase type-3 (Homo sapiens) (Q9ULW8 whole entry, looked up): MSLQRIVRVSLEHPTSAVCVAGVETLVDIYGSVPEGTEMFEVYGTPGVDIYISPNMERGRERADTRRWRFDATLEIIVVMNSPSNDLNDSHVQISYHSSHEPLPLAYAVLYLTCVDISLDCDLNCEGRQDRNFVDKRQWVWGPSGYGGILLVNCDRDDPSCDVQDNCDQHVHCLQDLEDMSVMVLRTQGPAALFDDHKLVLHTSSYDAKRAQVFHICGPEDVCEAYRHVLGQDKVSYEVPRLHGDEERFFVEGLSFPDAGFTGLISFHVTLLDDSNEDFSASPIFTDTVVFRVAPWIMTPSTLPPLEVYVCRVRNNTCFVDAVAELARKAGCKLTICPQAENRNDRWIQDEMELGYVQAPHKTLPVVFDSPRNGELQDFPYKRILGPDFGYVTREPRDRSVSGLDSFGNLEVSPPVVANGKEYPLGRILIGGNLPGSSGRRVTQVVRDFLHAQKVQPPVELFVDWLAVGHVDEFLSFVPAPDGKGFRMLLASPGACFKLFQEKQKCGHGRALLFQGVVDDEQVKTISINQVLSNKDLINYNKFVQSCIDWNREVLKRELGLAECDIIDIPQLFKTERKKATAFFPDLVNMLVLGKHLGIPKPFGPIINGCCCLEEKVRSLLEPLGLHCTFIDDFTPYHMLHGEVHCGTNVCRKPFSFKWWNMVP
Chain of Protein-arginine deiminase type-2 (Homo sapiens) (Q9Y2J8 whole entry, looked up): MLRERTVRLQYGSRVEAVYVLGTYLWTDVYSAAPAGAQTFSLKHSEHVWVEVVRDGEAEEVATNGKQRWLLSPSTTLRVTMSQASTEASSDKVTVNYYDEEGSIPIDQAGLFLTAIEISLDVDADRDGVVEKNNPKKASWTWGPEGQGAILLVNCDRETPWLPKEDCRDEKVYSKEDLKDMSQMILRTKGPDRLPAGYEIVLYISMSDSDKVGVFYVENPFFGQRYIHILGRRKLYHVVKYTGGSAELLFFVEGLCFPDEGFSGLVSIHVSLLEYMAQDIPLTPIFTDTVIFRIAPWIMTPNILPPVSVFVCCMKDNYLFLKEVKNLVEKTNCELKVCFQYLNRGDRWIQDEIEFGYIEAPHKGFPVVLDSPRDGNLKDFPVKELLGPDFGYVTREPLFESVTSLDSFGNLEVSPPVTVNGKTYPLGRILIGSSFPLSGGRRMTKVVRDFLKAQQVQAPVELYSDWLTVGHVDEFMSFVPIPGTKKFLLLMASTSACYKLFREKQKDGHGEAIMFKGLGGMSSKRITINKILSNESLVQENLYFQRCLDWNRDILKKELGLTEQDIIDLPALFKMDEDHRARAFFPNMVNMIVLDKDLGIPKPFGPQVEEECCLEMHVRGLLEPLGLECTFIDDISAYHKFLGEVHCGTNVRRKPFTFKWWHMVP
Chain of Protein-arginine deiminase type-1 (Homo sapiens) (Q9ULC6 whole entry, looked up): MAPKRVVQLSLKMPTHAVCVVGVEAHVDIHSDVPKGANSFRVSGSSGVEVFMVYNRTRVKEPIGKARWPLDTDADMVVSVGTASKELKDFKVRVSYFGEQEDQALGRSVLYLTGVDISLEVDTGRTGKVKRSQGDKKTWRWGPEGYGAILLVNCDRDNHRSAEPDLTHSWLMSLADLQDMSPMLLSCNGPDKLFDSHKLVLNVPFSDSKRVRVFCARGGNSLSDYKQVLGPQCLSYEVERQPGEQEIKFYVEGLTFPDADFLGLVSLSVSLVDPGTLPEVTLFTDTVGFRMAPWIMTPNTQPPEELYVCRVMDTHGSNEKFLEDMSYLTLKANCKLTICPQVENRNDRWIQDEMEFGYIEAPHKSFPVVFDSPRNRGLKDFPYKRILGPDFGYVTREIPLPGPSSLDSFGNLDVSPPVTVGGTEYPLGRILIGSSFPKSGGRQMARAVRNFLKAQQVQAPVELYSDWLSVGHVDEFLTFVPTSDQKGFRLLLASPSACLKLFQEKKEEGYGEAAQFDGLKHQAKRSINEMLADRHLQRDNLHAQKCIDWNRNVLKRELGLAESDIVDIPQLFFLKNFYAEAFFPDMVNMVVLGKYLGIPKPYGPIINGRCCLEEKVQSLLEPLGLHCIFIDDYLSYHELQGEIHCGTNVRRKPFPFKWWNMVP
Chain of Protein-arginine deiminase type-4 (Homo sapiens) (Q9UM07 whole entry, looked up): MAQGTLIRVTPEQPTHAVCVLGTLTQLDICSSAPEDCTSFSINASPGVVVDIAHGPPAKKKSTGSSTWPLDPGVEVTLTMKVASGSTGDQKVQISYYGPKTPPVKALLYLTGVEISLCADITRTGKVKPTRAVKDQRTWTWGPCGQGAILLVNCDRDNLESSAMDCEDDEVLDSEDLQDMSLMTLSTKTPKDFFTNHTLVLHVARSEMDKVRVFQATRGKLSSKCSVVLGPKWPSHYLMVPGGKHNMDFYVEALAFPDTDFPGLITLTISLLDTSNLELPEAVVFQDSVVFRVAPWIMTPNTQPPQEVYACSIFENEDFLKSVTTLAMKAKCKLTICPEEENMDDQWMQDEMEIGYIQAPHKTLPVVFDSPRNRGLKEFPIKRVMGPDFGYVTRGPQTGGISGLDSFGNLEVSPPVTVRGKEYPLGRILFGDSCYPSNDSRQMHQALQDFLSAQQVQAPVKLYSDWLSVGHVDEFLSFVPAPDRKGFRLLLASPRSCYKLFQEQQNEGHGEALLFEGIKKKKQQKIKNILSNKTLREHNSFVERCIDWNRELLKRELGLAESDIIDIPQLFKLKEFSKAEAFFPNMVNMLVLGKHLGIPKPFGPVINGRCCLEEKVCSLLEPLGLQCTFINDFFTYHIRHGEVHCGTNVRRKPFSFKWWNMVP

## COC(=O)c1cccc(-c2ccc3c(n2)C(=O)C(N)=CC3=O)n1
[1]
  IC50: 330 nM
[2]
  IC50: inactive
[3]
  IC50: 880 nM
[4]
  IC50: 420 nM
